The text below walks through data of PMC8319958 (ACS chemical biology, 2020).

The subject of one assay is A549 cells. The experiment in a line: Live-cell probe cleavage in A549 cells, with or without proteasome inhibitors. The settings on record: 10 μM probe, monitored over 60 min. The assay is classed as cell-based.
The next assay has as its system MM.1R. The experiment in a line: Cell viability. In kind it is cell-based. The following applies: 48 h, read-out: IC50 (cell viability).
The next assay addresses T1, proteasome (Homo sapiens, UniProt P28074).
T1 sequence (P28074 60-263): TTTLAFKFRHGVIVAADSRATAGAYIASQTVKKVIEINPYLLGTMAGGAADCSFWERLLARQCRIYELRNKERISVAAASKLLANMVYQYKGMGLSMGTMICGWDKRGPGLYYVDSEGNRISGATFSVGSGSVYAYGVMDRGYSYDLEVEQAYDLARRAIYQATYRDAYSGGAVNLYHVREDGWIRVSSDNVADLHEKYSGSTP
The experiment in a line: Proteasome stimulation in cells detected with TAS probes. The assay is classed as cell-based. The settings on record: cells dosed 1 h with stimulator, washed, TAS3 added, monitored over 60 min. In a few lines: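 Cells (A549, 5000/well, adhered) were pretreated 1 h with test compound in culture medium and washed three times with PBS. They were then given 10 μM probe in modified KRBH buffer, and fluorescence was read on a plate reader for […]. After 25 min equilibration each well was zeroed, linear regression was fitted, and activity was expressed as % of the DMSO control.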

A further assay concerns the target 20S CP (Homo sapiens, UniProt P28074). The assay can be described thus: LC/MS assay of library peptide cleavage by 20S CP. In kind it is biochemical. The following applies: 12 μM peptide, 9 nM 20S CP, 50 mM Tris pH 7.4, 37 °C, 1 h, triplicate. In a few lines:
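Peptide stocks were 600 μM in DMSO, diluted to 12 μM final in 50 mM Tris pH 7.4. One triplicate got purified 20S CP (9 nM final) and the other buffer alone; both ran 1 h at 37 °C. An equal volume of acetonitrile denatured the enzyme. LC/MS EIC peak areas of intact peptide were scaled to the buffer-control mean (set to 1) to give fraction remaining. The four-mer product mass confirmed the cleavage site.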

Numbered stars: 1 amine (or outer) side, 2 acyl side, 3 side chain; on linkers, the order of the positions; unused ones are H or OH. Peptide text beside a SMILES is read from it. * marks the point of attachment. AMC = Cc1cc(=O)oc2cc(N*)ccc12; Suc = O=C(CCC(=O)[*:2])[*:1]; Cbz = O=C(OCc1ccccc1)*

In the case of `Cc1cc(=O)oc2cc(NC(=O)[C@H](Cc3ccc(O)cc3)NC(=O)[C@@H](NC(=O)[C@H](CC(C)C)NC(=O)[C@H](CC(C)C)NC(=O)CCC(=O)O)C(C)C)ccc12` [Suc-LLVY-AMC] (Suc-LLVY-{AMC}), in the assay on A549 cells, the “fluorescence signal (RFU) in cells compared to TAS1” value is given as “significantly lower”.
In general, IC50 refers to the concentration that gives 50% inhibition. `CC(C)C[C@@H](C=O)NC(=O)[C@H](CC(C)C)NC(=O)[C@H](CC(C)C)NC(=O)OCc1ccccc1` [MG-132] (Cbz-Leu-Leu-Leu-aldehyde): the IC50 in the assay with MM.1R amounted to 264 nM.
Turning to `CC(C)c1ccc2c(c1)c(SC(C)(C)C)c(CC(C)(C)C(=O)O)n2Cc1ccc(Cl)cc1` [MK-886], on proteasome, the “proteasome stimulation (% activity vs DMSO control)” value is reported as “strong stimulators”.
In the case of D-Phe, the “cleavage by 20S CP (in words)” value at 20S CP is “did not accept”.
